# This is a sample that favours compounds with a hit; in the whole collection about 3.5% have one here.
# bCat nuc transl: modulators of beta-catenin nuclear translocation; HeLa beta-catenin nuclear translocation, immunofluorescence imaging; nuclear translocation activity, % at 5 µM; hit rate 0.3% among 190,000; AID 1665;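 active = nuclear translocation activity above 50% at 5 µM, with a well cell count of 50 or more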;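 note: per-cell ratio of nuclear to cytoplasmic median beta-catenin stain intensity; plate controls were DMSO negative control for no effect and GSK-3 inhibitor IX positive control for full effect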
#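 Test system: HeLa cells, endogenous beta-catenin; Compound: single 5 µM dose plus 0.02–20 µM confirmation series; Times: compound exposure 24 h at 37°C; Signal: fluorescence imaging of beta-catenin antibody stain plus DAPI; Read-out: % activation, nuclear-to-cytoplasmic median beta-catenin signal ratio per cell.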
# MT stabilize HCS: microtubule stabilizers in HeLa cells; HeLa tubulin immunostaining HCS, 24 h; share of cells brighter than vehicle mean+2SD; % tubulin-high responders, % at 10 µM; hit rate 0.83% among 200,000;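 active = plate Z-score above 3 for both tubulin-high and condensed-nucleus cell shares, with cell loss under 80%, at 10 µM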;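 note: anti alpha tubulin signal scored within the nucleus-defined area of each cell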
# RAM network inh: blocks the yeast RAM network | S. cerevisiae dse1pr::URA3 reporter, 5-FOA growth OD615, 2 d; analog-sensitive cbk1-as2 kinase mutant strain | inhibition, % at 50 µM | hit rate 1.8% among 190,000 | AID 868;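 active = inhibition above a set limit, 3 SD over mean compound inhibition, cut at about 8.4% in these data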;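 note: 0% = DMSO-only wells with no growth and 100% = 10 µM 1-NA-PP1 full growth; inhibition rescues growth on 5-FOA so higher OD means more RAM inhibition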
# HMGR II inh: E. faecalis class II HMG-CoA reductase inhibition. AID 1066. inhibition, % at 10 µM. hit rate 0.41% among 190,000. purified E. faecalis HMGR, NADPH absorbance 340 nm kinetic;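 active = inhibition above a set limit, the median over all tested compounds plus 3 SD, cut at about 9.5% in these data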;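 note: enzyme runs in reverse so mevalonate oxidation gives rising NADPH absorbance; 0% = complete reaction with DMSO and 100% = background rate lacking mevalonate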
# Yeast growth inh: reduces growth of yeast BB579 in restrictive medium; inhibition, % at 10 µM; S. cerevisiae BB579 growth, OD615, 48 h; hit rate 0.51% among 140,000;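 active = inhibition above a set limit, 3 SD over the mean compound inhibition, cut at about 44% in these data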
#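 Assay system: S. cerevisiae DeaD strain BB579 yeast. Medium: CSMM-D restrictive synthetic medium containing dextrose (glucose). Times: 4 h cell preincubation, 48 h compound exposure, 30 °C humidified. Signal: OD615 turbidity measurement. Benchmarks: positive control amphotericin B 10 µg/mL.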
# Yeast life ext: extends the lifespan of yeast. S. cerevisiae growth with nicotinamide, OD615; deaD strain in restrictive glucose medium. hit rate 0.68% among 130,000. inhibition of the nicotinamide effect, % at 10 µM. AID 775;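 active = inhibition above a set limit, placed 3 SD over the median of all compounds, cut at about 26% in these data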;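 note: 0% = nicotinamide-treated wells and 100% = cells grown without nicotinamide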
#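 Test system – modified budding yeast, DeaD strain · Compound – single dose 10 µM compound, 0.25% DMSO · Times – culture preincubation 4 h, compound exposure 48 h, both 30 °C · Detection – optical density (absorbance) at 615 nm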
# RAM 5-FOA: RAM network inhibition, efflux-deficient strain; shares compounds with RAM network inh; S. cerevisiae efflux-deficient reporter strain, 5-FOA growth OD615, 2 days; max inhibition, %; 1,200 tested, under 10 active; call rule not given here;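 note: plate controls were vehicle for no effect and reference inhibitor for full effect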
# * hit, by the source's call; . = no result shown.
SMILES,bCat nuc transl,MT stabilize HCS,RAM network inh,HMGR II inh,Yeast growth inh,Yeast life ext,RAM 5-FOA
CCNC(=O)CC1C(=O)N(c2ccc(C)cc2)C(=O)N1CCc1sccc1C (stereo not drawn),0,2,0,0,.,.,.
Cc1ccc(NN=C2c3ccccc3-c3ccccc32)cc1,-1,3,15*,-4,-21,-3,5
O=S(=O)(c1ccc(F)cc1)n1ccc(-c2cccc(OCc3ccc(Cl)cc3Cl)c2)n1,.,2,12*,1,-56,-6,2
COCCNC(=O)C1(C)C=CC2(CCCCC2)N1C(=O)c1ccccc1 (stereo not drawn),-2,4,0,6,-53,3,.
Cc1ccc(CSCCNC(=O)c2ccc(N(C)S(=O)(=O)c3ccccc3)cc2)cc1,2,4,18*,1,-57,6,4
FC(F)Sc1ccc(NC(=S)NC(c2ccccc2)c2ccccc2)cc1,-1,4,19*,-3,.,.,4
Cc1cc(NC(=O)COC(=O)C(Nc2ccc(C(F)(F)F)cc2Cl)C(C)C)no1 (stereo not drawn),5,2,13*,-14,-34,-4,6
CCOC(=O)C(C)Sc1cc(CS(=O)(=O)c2ccccc2)nc(-c2ccccc2)n1 (stereo not drawn),.,2,12*,-5,-24,31,3
Cc1ccc(C2C=C(c3ccc4c(c3)OCO4)Nc3ncnn32)cc1 (stereo not drawn),.,4,1,-2,-11,-4,.
CCOC(=O)/C(=N/Nc1ccccc1)c1csc(Nc2ccccc2)n1,.,1,16*,-7,-34,-21,4
CC(C)(C)C(=O)NNC(=O)c1cnccn1,0,.,.,.,.,.,.
C=CCn1cccc(/C=C/C(=O)c2ccc(C(C)(C)C)cc2)c1=S,3,1,17*,-2,-23,5,8
CCn1ncc(C2=NOC(C(=O)Nc3ccc(C)cc3)C2)c1C (stereo not drawn),0,2,0,-2,-18,-8,.
Cc1ccc(NC(=O)c2ccc3nc[nH]c3c2)c(O)c1,-1,3,0,16*,.,.,.
O=C(CNCc1cccc2ccccc12)Nc1ccccc1[N+](=O)[O-],0,7,2,0,.,.,.
CCOC(=O)c1c(-c2cccs2)csc1NC(C)=O,0,5,4,-8,-34,.,.
Cc1nnc2c(Oc3ccccc3)nc3ccccc3n12,-1,2,6,-4,-3,-27,.
COc1ccc(-c2nc(SCc3ccccc3)n(S(C)(=O)=O)n2)cc1,0,3,-1,-1,-11,-6,.
c1ccc(C2Oc3ccccc3C3CC(c4cccs4)=NN32)cc1 (stereo not drawn),0,5,0,-2,5,3,.
NC(=O)COC(=O)CCCSc1nc2ccccc2s1,-4,1,0,-2,.,.,.
CCN(CC)C(=O)CSc1nc2cc3c(cc2c(=O)n1CCCCCC(=O)NCc1ccc(OC)cc1)OCO3,0,3,14*,-4,.,.,4
CC1=Nc2ccc(C)cc2/C1=C/c1c(N)n2c(S(=O)(=O)C(C)C)nsc2nc1=O,-2,2,2,-2,.,.,.
CN(C)c1ccc(NC(=O)CSc2nnc(-c3cccs3)n2Cc2ccco2)cc1,.,2,2,-6,-17,-5,.
Cc1ccccc1NS(=O)(=O)c1cc(C(=O)NCCSC2CCCCC2)ccc1C,0,3,13*,0,-26,-16,3
COc1cc(NC(=O)c2ccc3c(c2)OCO3)c2ncccc2c1,8,5,12*,-1,-4,-8,6
SMILES,bCat nuc transl,MT stabilize HCS,RAM network inh,HMGR II inh,Yeast growth inh,Yeast life ext,RAM 5-FOA
CCCCNC(=S)N(C)/N=C/c1ccc(OCc2ccc(C(=O)OC)cc2)c(OC)c1,2,3,14*,-1,-18,0,7
C/C(N)=C(/C#N)C(=O)CSc1nc2ccccc2c(=O)n1-c1ccc(C)c(Cl)c1,-1,2,12*,1,-47,0,3
COc1ccc(Cn2c(-c3ccco3)nc3oc4cc(OC)ccc4c(=O)c3c2=O)cc1,-4,3,1,-1,-28,19,.
CCCc1cc(C(=O)OC)c(NC(=O)c2cc(C)on2)s1,-1,3,12*,0,-23,.,2
COc1ccc(N(C)S(=O)(=O)c2cccc(C(=O)OCC(=O)Nc3sc4c(c3C#N)CCCCC4)c2)cc1,1,4,11*,-2,-9,5,2
CCOC(=O)c1cccc(NC(=O)CSc2nnc(COc3ccccc3C)o2)c1,-2,3,12*,2,6,-3,1
COc1ccc(N(C)C(=S)Oc2ccc(C(=O)Nc3ccccc3)cc2)cc1,-2,44*,3,2,-60,-9,.
Cc1oc(-c2ccccc2Cl)nc1CN1CCCN(C(=O)c2ccco2)CC1,0,3,2,-5,.,.,.
O=C(/C=C/c1ccc(-c2ccccc2[N+](=O)[O-])o1)c1ccc(Br)cc1,1,2,12*,-4,-20,-2,3
C#Cc1ccc([C@H]2C=C(C(=O)O)O[C@@H](OCc3ccc(CO)cc3)C2)cc1,1,4,3,-3,.,.,.
CSc1ccc(/C=C/C(=O)c2ccc(NC(=O)Cc3ccccc3)cc2)cc1,0,2,14*,-2,-70,-20,6
CC(CNC(=O)c1cccs1)c1ccc([N+](=O)[O-])cc1 (stereo not drawn),3,3,1,-1,.,.,.
CSc1cccc(NC(=S)N(CCC(C)C)C(C)c2ccncc2)c1 (stereo not drawn),0,.,.,.,.,.,.
COc1ccc(CNC(=O)C2CC(c3ccc(F)cc3)=NO2)cc1 (stereo not drawn),1,1,2,0,-43,-7,.
Cc1cc(=O)oc2cc(OC(=O)c3nn(C(C)C)c(=O)c4ccccc34)ccc12,2,4,6,2,-33,0,.
CN(c1cccc(NC(=O)CN(c2ccc(F)cc2)S(C)(=O)=O)c1)S(C)(=O)=O,2,4,13*,-3,.,.,3
COc1cc(OC)nc(NC(=O)COC(=O)c2cccc(Cl)c2)n1,0,4,1,-8,.,.,.
CCCOC(=O)c1ccc(NC(=O)c2c(Cl)ccc(Cl)c2OC)cc1,-1,2,12*,2,-61,-2,2
Cc1ccc(CC2CC(=O)N(c3cc(Cl)ccn3)C2=O)cc1 (stereo not drawn),1,.,.,.,.,.,.
COc1ccc2c(c1)C(C)CC(C)(C)N2C(=O)CSc1nc2ccccc2s1 (stereo not drawn),1,4,13*,-1,-21,-5,4
O=C(CSc1ccc(Cl)cc1Cl)N1CCC(c2nc3ccccc3s2)CC1,.,3,13*,-5,-53,-12,2
Cc1c(Cl)c([N+](=O)[O-])nn1CCCC(=O)Nc1c(C)n(C)n(-c2ccccc2)c1=O,0,1,1,-4,.,.,.

# Bioassay records as filed in PubChem BioAssay.
